The values that follow come from ChEMBL document CHEMBL4823286, “Synthesis and evaluation of novel 2,4-diaminopyrimidines bearing a sulfoxide moiety as anaplastic lymphoma kinase (ALK) inhibition agents” (Bioorg Med Chem Lett, 2021).

Experiment [1] relates to NCI-H2228. Briefly: Antiproliferative activity against human NCI-H2228 cells assessed as inhibition of cell proliferation measured by CCK8 assay. It counts as functional, cell-based. A digest of the protocol: (§1)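 Cell proliferation inhibition; IC50 given as mean ± SD of three independent experiments.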
Background: Formazan colour is commonly taken as a measure of viable cells.

Experiment [2] has as its system BaF3. Briefly: Antiproliferative activity against mouse BaF3 cells overexpressing ALK assessed as inhibition of cell proliferation measured by CCK8 assay. It counts as functional, cell-based. A digest of the protocol: as §1
The subject of experiment [3] is NCI-H2228. Description: Induction of apoptosis in human NCI-H2228 cells assessed as viable cells at 25 nM measured after 24 hrs by Annexin V-FITC/PI staining based flow cytometry assay (reference value: 95.6%). It counts as functional. Conditions: read-out: Activity. The procedure, abridged: (§2)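 After 24 h or 48 h exposure (5, 25, 50 nM; DMSO 0.01% control), NCI-H2228 cells were harvested, double-stained with Annexin V-FITC and PI and run on flow cytometry. Stage percentages quantified by software; three experiments, representative shown.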

Experiment [4] relates to NCI-H2228. Description: Induction of apoptosis in human NCI-H2228 cells assessed as early apoptotic cells at 25 nM measured after 24 hrs by Annexin V-FITC/PI staining based flow cytometry assay (reference value: 2.18%). It counts as functional. The procedure, abridged: as §2
In general terms: Flow cytometry measures light scatter and fluorescence of single cells or particles in a stream.

Experiment [5] has as its system NCI-H2228. Description: Induction of apoptosis in human NCI-H2228 cells assessed as late apoptotic cells at 25 nM measured after 24 hrs by Annexin V-FITC/PI staining based flow cytometry assay (reference value: 2.02%). The format is functional. A digest of the protocol:
as §2

Experiment [6] deals with NCI-H2228. Description: Induction of apoptosis in human NCI-H2228 cells assessed as necrotic cells at 25 nM measured after 24 hrs by Annexin V-FITC/PI staining based flow cytometry assay (reference value: 0.21%). The format is functional. The procedure, abridged: as §2
The test system of experiment [7] is NCI-H2228. Description: Induction of apoptosis in human NCI-H2228 cells assessed as viable cells at 25 nM measured after 48 hrs by Annexin V-FITC/PI staining based flow cytometry assay (reference value: 95.3%). Conditions: read-out: Activity. It counts as functional. The procedure, abridged:
as §2

Experiment [8] concerns NCI-H2228. Description: Induction of apoptosis in human NCI-H2228 cells assessed as early apoptotic cells at 25 nM measured after 48 hrs by Annexin V-FITC/PI staining based flow cytometry assay (reference value: 1.58%). It counts as functional. A digest of the protocol: as §2
Experiment [9] has as its system NCI-H2228. Briefly: Induction of apoptosis in human NCI-H2228 cells assessed as late apoptotic cells at 25 nM measured after 48 hrs by Annexin V-FITC/PI staining based flow cytometry assay (reference value: 0.23%). The format is functional. The procedure, abridged:
as §2

Experiment [10] relates to NCI-H2228. Description: Induction of apoptosis in human NCI-H2228 cells assessed as necrotic cells at 25 nM measured after 48 hrs by Annexin V-FITC/PI staining based flow cytometry assay (reference value: 2.88%). The format is functional. A digest of the protocol: as §2

Structures are written as SMILES.

By IC50 is commonly meant the concentration that inhibits the measured activity by half. In the case of `CC[S+]([O-])c1cc(F)ccc1Nc1nc(Nc2ccc(N(C)C3CCN(C)CC3)cc2OC)ncc1Cl` (configuration not stated), the figures for the IC50 in experiment [1] and in experiment [2] were 1.44 µM and 0.082 µM, respectively.

In the case of `CC[S+]([O-])c1cc(F)ccc1Nc1nc(Nc2ccc(N(C)CCN(C)C)cc2OC)ncc1Cl` (configuration not stated), the concentration for half-maximal inhibition (IC50) in [1] came out at 0.0843 µM; in experiment [2], 0.0347 µM.

As to `CC[S+]([O-])c1cc(F)ccc1Nc1nc(Nc2ccc(N3CCN(C(C)=O)CC3)cc2OC)ncc1Cl` (configuration not stated), the IC50 in [1] was found to be 0.704 µM; in experiment [2] it was 0.0857 µM.

Regarding `CC[S+]([O-])c1cc(F)ccc1Nc1nc(Nc2ccc(N3CCN(C)CC3)cc2OC)ncc1Cl` (configuration not stated), the values for the IC50 in [1] and in [2] were 0.104 µM and 0.0489 µM, respectively.

`COc1cc(N2CCN(C)CC2)ccc1Nc1ncc(Cl)c(Nc2ccccc2[S+]([O-])C(C)C)n1` (configuration not stated): the IC50 in experiment [1] worked out at 0.0829 µM; in experiment [2], 0.0323 µM.

Turning to `Cc1cc(Nc2ncc(Cl)c(Nc3ccccc3S(=O)(=O)C(C)C)n2)c(OC(C)C)cc1C1CCNCC1` [CERITINIB], the figures for the half-inhibitory concentration (IC50) in [1] and in experiment [2] were 0.0221 µM and 0.00711 µM, respectively.

Consider `CC[S+]([O-])c1cc(F)ccc1Nc1nc(Nc2ccc(N3CCC(N(C)C)CC3)cc2OC)ncc1Cl` (configuration not stated), for which the half-inhibitory concentration (IC50) in experiment [1] amounted to 0.337 µM; in experiment [2], 0.0794 µM.

Turning to `CC[S+]([O-])c1ccccc1Nc1nc(Nc2ccc(N(C)CCN(C)C)cc2OC)ncc1Cl` (configuration not stated), the concentration for half-maximal inhibition (IC50) turned out to be 0.0693 µM in [1] and 0.0263 µM in experiment [2].

Regarding `CC[S+]([O-])c1cc(F)ccc1Nc1nc(Nc2ccc(N3CCCN(C)CC3)cc2OC)ncc1Cl` (configuration not stated), the results for the half-inhibitory concentration (IC50) in [1] and in experiment [2] were 0.0645 µM and 0.0267 µM, respectively.

For `CCC(=O)Nc1cc(Nc2ncc(Cl)c(Nc3ccc(F)cc3[S+]([O-])CC)n2)c(OC)cc1N(C)CCN(C)C` (configuration not stated), the IC50 in experiment [1] worked out at 0.0481 µM; in experiment [2], 0.0472 µM.

For the molecule `COc1cc(N2CCC(N3CCN(C)CC3)CC2)ccc1Nc1ncc(Cl)c(Nc2ccccc2P(C)(C)=O)n1` [BRIGATINIB], the values for the IC50 in experiment [1] and in [2] were 0.0312 µM and 0.00849 µM, respectively. The viability at 0.025 µM stood at 81.9% in experiment [3] and 52% in experiment [7]. Moreover, the Activity in experiment [4] amounted to 14.4%; in experiment [5], 3.47%; in experiment [6] it was 0.2%; in experiment [8] it was 12.7%; in experiment [9], 31%; in [10], 4.32%.

`CC[S+]([O-])c1ccccc1Nc1nc(Nc2cc(N)c(N(C)CCN(C)C)cc2OC)ncc1Cl` (configuration not stated): the IC50 in experiment [1] worked out at 2.63 µM; in experiment [2], 0.075 µM.

Take `CC[S+]([O-])c1cc(Cl)ccc1Nc1nc(Nc2ccc(N3CCN(C)CC3)cc2OC)ncc1Cl` (configuration not stated): the IC50 in experiment [1] stood at 0.134 µM; in experiment [2], 0.128 µM.

`CCSc1ccccc1Nc1nc(Nc2ccc(N3CCN(C)CC3)cc2OC)ncc1Cl`: the figures for the IC50 in experiment [1] and in [2] were 0.981 µM and 0.078 µM, respectively.

Take `CC[S+]([O-])c1ccccc1Nc1nc(Nc2ccc(N3CCCN(C)CC3)cc2OC)ncc1Cl` (configuration not stated): the 50% inhibitory concentration (IC50) in [1] amounted to 0.0515 µM; in experiment [2], 0.0235 µM.

For `CCC(=O)Nc1cc(Nc2ncc(Cl)c(Nc3ccccc3[S+]([O-])CC)n2)c(OC)cc1N(C)CCN(C)C` (configuration not stated), the half-inhibitory concentration (IC50) in [1] was 0.0554 µM; in experiment [2] it was 0.0354 µM.

Consider `CC[S+]([O-])c1ccccc1Nc1nc(Nc2ccc(N3CCN(C)CC3)cc2OC)ncc1Cl` (configuration not stated), for which the IC50 was 0.0352 µM in experiment [1] and 0.0131 µM in [2].
